The test system of this data set is MS2 coat protein. Briefly: apparent Kd, MS2 coat protein; higher = weaker binding; RNA-MaP array; FMN 200 µM where present. The essentials:
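Stalled E. coli RNA polymerase transcribed the designs on Illumina sequencing-chip clusters. SNAP-549-labelled MS2 coat protein was titrated from 0.7 or 1.5 nM, doubling to 3 µM, without and then with constant ligand, in 100 mM Tris-HCl pH 7.5, 80 mM KCl, 4 mM MgCl2, BSA, DTT, yeast tRNA and Tween-20. Per-cluster binding curves were fitted to green signal normalised to red-channel RNA signal and control-cluster median Fmax. The apparent Kd is the median of the filtered fits.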

The mark [1] stands for this setting: designed as: OFF switch for flavin mononucleotide, no ligand.
Where [2] appears, read: ligand present: flavin mononucleotide, designed as: OFF switch for flavin mononucleotide.
The mark [3] stands for this setting: designed as: ON switch for flavin mononucleotide, no ligand.
Setting [4] is: ligand present: flavin mononucleotide, designed as: ON switch for flavin mononucleotide.

Usually apparent Kd stands for the concentration giving half-maximal binding under the conditions of the assay. On to “GCACUGGAUGUAGGAUAUCAGGACGAUAAGUCCUGAGAAGGACAUGAGGAUCACCCAUGUGUUAAAACCAGUGCAUAUAAUAUA”, for which the “apparent Kd” value was found to be 0.0138 µM under setting [1] and 0.0206 µM under setting [2].
Taken in the same sequence, the figures for “ACUUUACGAGGAUAUACUGUCGGGCCUCGGGCGUCCAUGCGACAUGAGGAUCACCCAUGUAGAAGGCGUUUACU” were 0.0251 µM and 0.0515 µM.
As for “AGCGAACAGGCUAACAUGAGGAUCACCCAUGUGGACUCAUGGUAGGAUAUCGGGAAGGAGGAAACCGAGAAGGGCCGGUGAGCU”, the “apparent Kd” value came to 0.254 µM under setting [3] and 0.0628 µM under setting [4].
“AGGAUUGUGCUAGGAUAUCCAGGUUUGCAACAAGGAGAAGGAGCACAUGAGGAUCACCCAUGUUCUCAAAGGCCAUGGCAAUAA”: the “apparent Kd” value runs as follows: under setting [1], 0.0234 µM; under setting [2], 0.0842 µM.
The corresponding values for “CUAAUGUGAGGAUAUGGUGUUGAUCACAGGAAAAAGAUUCUCCAGAAGGCACAUGAGGAUCACCCAUGUAGUGA” are 0.0656 µM and 0.175 µM.
Taken in the same sequence, the figures for “UGGCCGAAGUUAGGAUAUUGGUUAGGGACGGACUAAGAAGGAGCACAUACAUGAGGAUCACCCAUGUUAGAAGGUUGUCCUCCA” were 0.0155 µM and 0.0137 µM.
Turning to “AAGUAGGUAGGAUAUACAUGGAUAUACAUUCAUGUGGACCUACAUGAGGAUCACCCAUGUAGAAGGACCUAAUA”, the “apparent Kd” value is 0.0432 µM under setting [1] and 0.0416 µM under setting [2].
Taken in the same sequence, the figures for “ACGUUAAAAGGAUAUACAUGAGGAUCACCCAUGUUGUUCGAACUGGUAAACCCUCUAUGUAGAAGGUUUGGCAC” were 0.0235 µM and 0.0501 µM.
Regarding “GUAGCAUUCUGAGGAUAUGGGUUCCGGAAACGGACAUGAGGAUCACCCAUGUGGCGAAAGCCAUACUAGAAGGCAGUAUGCUAC”, the “apparent Kd” value runs as follows: under setting [3], 0.0779 µM; under setting [4], 0.00746 µM.
Take “AAGAAGUGAGGAUAUCGAAGACAAAAAAAAAAAAAGUCGAACGAGAAGGCACAUGAGGAUCACCCAUGUAAGAA”: the “apparent Kd” value was found to be 0.0302 µM under setting [1] and 0.0334 µM under setting [2].
Taken in the same sequence, the figures for “UAGAUGGGAGGAUAUACGUAGAUACAGAUUCGUGUAGUGCUACAUGAGGAUCACCCAUGUAGAAGGCCCGUCUU” were 0.0136 µM and 0.0229 µM.
As for “AUGGAUAUCACAGGAUAUGAUAUGGAUACCAUAUCAGAAGGGUGAUCCAUCCUAUGUAAAUACAUGAGGAUCACCCAUGUGUCC”, the “apparent Kd” value amounted to 0.0151 µM under setting [3] and 0.0316 µM under setting [4].
Taken in the same sequence, the figures for “UUGGCGACGUAGAAGGGUGACAUGAGGAUCACCCAUGUGCCGAUAUUUCUCGAAAUAUGUCGGCCACAGGAUAUACGUGCCAUC” were 0.0382 µM and 0.0918 µM.
As to “GUCGUUUAUGUAGGAUAUGCGAGGCGAGCCUAAGCAGAAGGACAUGAGGAUCACCCAUGUAUUGCGGUCUGCGUUCAGAUCGCU”, the “apparent Kd” value is, setting by setting: under setting [1], 0.045 µM; under setting [2], 0.174 µM.
Take “GCCAUCAUAUGAGGAUAUGACACCGAAACGGUGUCAGAAGGCAUGUCGAUAGACAUGAGGAUCACCCAUGUAUUAAUGAUGGCA”: the “apparent Kd” value came out at 1.09 µM under setting [3] and 0.0951 µM under setting [4].
In the case of “CCCUCACAUGAGGAUCACCCAUGUCAGGAUAUUCGAGGCGCAAAUGCGCCAAAUGCAGGAAGAAGGGACGUGCC”, the “apparent Kd” value under setting [1] was determined as 0.0154 µM and the “apparent Kd” value under setting [2] turned out to be 0.0257 µM.
Take “AGGUCAACCACAGGAUAUGGCUAGCAUAGCUAGCCAGAAGGGUGGUCGUAACUAUGUAAAUACAUGAGGAUCACCCAUGUAUCC”: the “apparent Kd” value runs as follows: under setting [3], 0.134 µM; under setting [4], 0.0254 µM.
The corresponding values for “UGACGGCACACAGGAUAUAGCGCAGAAAGUACGCUAGAAGGGUGAGCACUCGUCCGGGCACAUGAGGAUCACCCAUGUCGUCGA” are 0.204 µM and 0.472 µM.
With “UGUAUGGACAGAGGAUAUACAGAUAGGAUCUACUAUCAAACAGUCCUUACAUGAGGAUCACCCAUGUAGAAGGCUGUCCAUACU”, the “apparent Kd” value is, setting by setting: under setting [1], 0.0194 µM; under setting [2], 0.0858 µM.
For the sequence “GCCUUACCGGUCAGGAUAUACAUUUGUCACUCCUUGUAGAAGGGACAUGAGGAUCACCCAUGUACAUUACAUUC”, the “apparent Kd” value amounted to 0.029 µM under setting [1] and 0.0286 µM under setting [2].
The corresponding values for “GGCGGUCGGGAGGAUAUUCGGGCUGUUUGGCUUGGAGAAGGCUCGACAUGAGGAUCACCCAUGUUAGUGUUCUU” are 0.0739 µM and 0.506 µM.
Regarding “AAUUUACAUGAGGAUCACCCAUGUCAGGAUAUGGUUUUAUUUUUUUCUUUUCUUGAUUCCAGAAGGGACAGCUA”, the “apparent Kd” value runs as follows: under setting [1], 0.127 µM; under setting [2], 0.0683 µM.
The corresponding values for “AGCAGUACAGGAUAUACAUGAGGAUCACCCAUGUGAAAAUUAAGUGGCGUACCACAAAGUAGAAGGGUACUGCA” are 0.032 µM and 0.117 µM.
Taken in the same sequence, the figures for “CUGUUCCGUGUAGGAUAUGCAUAUUCUCAUUAUGCAGAAGGACAUGAGGAUCACCCAUGUAUGUUAUUAUCAUAUGUUACAUGU” were 0.0375 µM and 0.321 µM.
For “UUUAUAAAUUAGAAGGCGUGAUAAAAUACAAUAGACAUGAGGAUCACCCAUGUGUACCCAUGUUAUGAGGAUAUAGUCAUAUAU”, the “apparent Kd” value is, setting by setting: under setting [3], 0.279 µM; under setting [4], 0.233 µM.
In the case of “AGCUGUGGCCGAGGAUAUCUAAACUCAAUAACCGAAAUAUAAUCGGACAUGAGGAUCACCCAUGUAGAGAAGGCGGUCUCAGCA”, the “apparent Kd” value under setting [1] worked out at 0.0341 µM and the “apparent Kd” value under setting [2] worked out at 0.0718 µM.
In the case of “CAUGAGGUAGGAUAUACGAUAAUAUAGGGUAGAUAUAUAACACAUGAGGAUCACCCAUGUAGAAGGACCAGUAG”, the “apparent Kd” value runs as follows: under setting [1], 0.0312 µM; under setting [2], 0.0572 µM.
The corresponding values for “CAGGUAGACUGAGGAUAUACAAAGACCUAGUUUAUCUAGGUCAACAUCACAUGAGGAUCACCCAUGUAGAAGGCAGUCUGCCUG” are 0.0154 µM and 0.0247 µM.
The corresponding values for “CGGCGGAAGCAGAAGGCAUGAACGGACAUGAGGAUCACCCAUGUUGGAAACUCAUGCCCGAAAGAUGAGGAUAUGCGUCCGGGU” are 0.0717 µM and 0.0185 µM.
The corresponding values for “UCCUUGGUACAGAAGGACCGAGCUCCGUAGCAGGUAGGAUAUGUACAUGAGGAUCACCCAUGUCAGCGGUAAUUGCCAGUAUAC” are 0.0546 µM and 0.0277 µM.
On to “AUCAGCUCGGCAGGAUAUACGUCACUGCGUCAGCAGUGUGGUAAGAUCACAUGAGGAUCACCCAUGUAGAAGGGACGAGCUGAU”, for which the “apparent Kd” value is, setting by setting: under setting [1], 0.0114 µM; under setting [2], 0.0745 µM.
Consider “AGGUACGGUCGAUCAUACCAAGGUAGAAGGCGACUGGGAAUGUGAGACAUGAGGAUCACCCAUGUCGAGGAUAUACCUGAAAGU”, for which the “apparent Kd” value was determined as 0.192 µM under setting [1] and 0.0274 µM under setting [2].
As to “AGCUACGUUUCGUAGCAGUGUCAUCGAGAAGGCCUUAUAACAUGAGGAUCACCCAUGUUUGCAUGGGAGGAUAUCGAUGAUACA”, the “apparent Kd” value runs as follows: under setting [3], 0.0201 µM; under setting [4], 0.00563 µM.
For the sequence “GUUAAACAUGAGGAUCACCCAUGUAAGGAUAUGCUGCGGUCGCGCUGACGUGACUGCAGCAGAAGGUACAAAUG”, the “apparent Kd” value under setting [1] came to 0.105 µM and the “apparent Kd” value under setting [2] is 0.0669 µM.
“ACACAUGAGGAUCACCCAUGUACGCGCUGACAGGAGGUCUCACAGGAUAUAUGUAGUGAUGCUACAUAGAAGGGUGAUACCGCG”: the “apparent Kd” value is, setting by setting: under setting [3], 0.0675 µM; under setting [4], 0.0162 µM.
Taken in the same sequence, the figures for “UGGUACUAGGGAGGAUAUGGGAAGAUACAUGAGGAUCACCCAUGUUUAAGAAUGCCGACAGGCAACUAGAAGGCCCUAGUACCU” were 0.414 µM and 0.0202 µM.
“AUCAGCUCGUCAGGAUAUACGUCACUGCGUCAGCAGUGUGGGAAGAUCACAUGAGGAUCACCCAUGUAGAAGGGACGAGCUGAU”: the “apparent Kd” value was 0.635 µM under setting [1] and 0.0204 µM under setting [2].
“UACGACUUCGUAGGAUAUGUAUUUCAUUUCUACAUGAGGAUCACCCAUGUUUGCAUUUUUUUUUGACAGAAGGACGUAAUCGUA”: the “apparent Kd” value under setting [3] amounted to 0.0154 µM and the “apparent Kd” value under setting [4] was 0.0105 µM.
For “UAUAUGUCAGGAUAUUAGUUGUGGACGAAUUUCACUUCUGCUGAGAAGGGACAUGAGGAUCACCCAUGUUCCUC”, the “apparent Kd” value is, setting by setting: under setting [1], 0.0154 µM; under setting [2], 0.016 µM.
As for “CGCUACACCCAGAAGGACAUGAGGAUCACCCAUGUAGGAUAUGGGAGACACAGUCCCAUGUAGAGAAAUUACGCUAGUGUAGCG”, the “apparent Kd” value under setting [4] stood at 0.079 µM.
Take “AUACAUGAGGAUCACCCAUGUAAUUAAUUAAUUAAUAAGAUCUAGGAUAUCAGCUCGAAUAGAGCUGAGAAGGAGAUCACAUGU”: the “apparent Kd” value reads like this: under setting [3], 0.023 µM; under setting [4], 0.0144 µM.
Taken in the same sequence, the figures for “ACAUGAGACUUAGGAUAUGUUGUACCUACAUGUGACAUGAGGAUCACCCAUGUGGUAAGUAUGACACAGAAGGAAGAGAUAUGU” were 0.0214 µM and 0.0199 µM.
As for “UAGAUGGGAGGAUAUACGUAGAUGCGGAUUCGUGUGGUGCUACAUGAGGAUCACCCAUGUAGAAGGCCCGUCUU”, the “apparent Kd” value under setting [1] is 0.0171 µM and the “apparent Kd” value under setting [2] was 0.0722 µM.
The corresponding values for “UAUUCACAUGAGGAUCACCCAUGUAGAAGGCCGAGCCUGGCCACGGUUACACGCCGUGGAGAGCCGGAGGAUAUACAGCUGGUG” are 0.111 µM and 0.0309 µM.
The corresponding values for “CGAGCUGCUGUGAGGAUAUACCUAUGGAUACAUGGGUAGAAGGCACAUGAGGAUCACCCAUGUCCUGCAGCUCG” are 0.0433 µM and 0.273 µM.
The corresponding values for “AAAAAACAUGAGGAUCACCCAUGUGAGGAUAUGCGAAAAAAAAAAAAAAAAAAAAAAAGUAGAAGGCACAAAAA” are 0.0485 µM and 0.173 µM.
For “CGCAAGUCAGGAUAUUCGACAGGUAAAUCAGUGGAUCAGUAGGAGAAGGGACAUGAGGAUCACCCAUGUAUGUA”, the “apparent Kd” value reads like this: under setting [1], 0.0497 µM; under setting [2], 0.0296 µM.
Taken in the same sequence, the figures for “UGUCGGAGCAGAGGAUAUUACAUGAGGAUCACCCAUGUAUGAACCAAUAGCUGGAAACAGCAAUGUAAGAAGGCUGCUUCGACA” were 0.0124 µM and 0.145 µM.

For the origin of these results see the EternaBench riboswitch data.
